The list is not random: actives were taken first. Their share in the collection is about 3.7%.
KCNQ1 inh: inhibitors of human KCNQ1 channel, primary screen, cell-based, thallium flux, high-throughput. Potassium voltage-gated channel subfamily KQT member 1 (Homo sapiens), P51787. CHO-K1 KCNQ1, FluxOR thallium flux fluorescence; active compounds read high. B-score at 10 µM. hit rate 1.3% among 310,000. AID 2642, 2010;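 active means compounds whose thallium flux B-score, printed positive for inhibition, exceeds three library SD while starting fluorescence stays within three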;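 further: channel opened by potassium depolarization with thallium stimulus after 20 min compound exposure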
Target sequence (P51787 whole entry, looked up): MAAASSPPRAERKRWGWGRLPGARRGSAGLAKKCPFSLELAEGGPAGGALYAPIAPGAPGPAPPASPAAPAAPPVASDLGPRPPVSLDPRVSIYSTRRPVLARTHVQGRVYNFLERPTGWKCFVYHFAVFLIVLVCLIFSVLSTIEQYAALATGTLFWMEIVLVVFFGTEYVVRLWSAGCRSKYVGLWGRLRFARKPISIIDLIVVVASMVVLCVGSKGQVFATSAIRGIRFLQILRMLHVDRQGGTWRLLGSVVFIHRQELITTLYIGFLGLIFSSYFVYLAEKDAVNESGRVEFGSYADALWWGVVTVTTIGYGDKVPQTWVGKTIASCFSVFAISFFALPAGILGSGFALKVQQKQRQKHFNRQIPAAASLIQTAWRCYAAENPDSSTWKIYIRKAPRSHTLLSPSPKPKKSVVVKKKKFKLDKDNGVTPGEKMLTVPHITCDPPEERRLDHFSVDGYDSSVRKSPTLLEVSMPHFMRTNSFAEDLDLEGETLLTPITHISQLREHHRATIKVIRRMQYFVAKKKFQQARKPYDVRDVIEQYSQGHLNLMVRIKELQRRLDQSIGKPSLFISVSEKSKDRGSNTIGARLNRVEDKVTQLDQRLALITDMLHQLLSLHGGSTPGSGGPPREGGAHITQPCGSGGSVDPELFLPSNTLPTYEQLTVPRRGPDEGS
KCNK3 inh: human KCNK3 channel inhibitors, primary screen, CHO cells, FluxOR thallium flux, B-score. Potassium channel subfamily K member 3 (Homo sapiens), O14649. B-score at 10 µM. hit rate 0.84% among 340,000. FluxOR fluorescence; active compounds read low;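 active means B-score under library mean minus 4 SD, starting fluorescence ratio at most library mean plus 5 SD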;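 further: more negative B-score means stronger inhibition of thallium flux through KCNK3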
KCNK9 inh: KCNK9 potassium channel inhibitors, primary screen, HEK293 cells, thallium flux; Potassium channel subfamily K member 9 (Homo sapiens), Q9NPC2; FluxOR thallium flux fluorescence; active compounds read low; B-score at 10 µM; hit rate 1.2% among 310,000;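 active means ratio B-score over 3 SD below the library mean, with starting fluorescence within 5 SD of its mean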;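 further: negative B-score means less thallium flux so channel inhibition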
KCNQ1 pot: potentiators or activators of KCNQ1 channel, primary screen, cell-based, thallium flux, high-throughput; Potassium voltage-gated channel subfamily KQT member 1 (Homo sapiens), P51787; CHO-K1 KCNQ1, thallium flux FluxOR fluorescence; active compounds read high; B-score at 10 µM; hit rate 0.35% among 310,000; AID 2648, 2010;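 active means fluorescence ratio B-score, a plate-corrected score, at least three library SD, with initial intensity B-score within 5 SD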
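System: CHO-K1 cells stably expressing KCNQ1 / Medium: assay buffer for compound exposure, DMSO matched across wells / Reagent: thallium- and potassium-containing depolarizing buffer / Compound: one concentration, matched DMSO / Incubation: 20 min compound pretreatment at room temperature / Measured by: kinetic FluxOR fluorescence, 10 s baseline plus 110 s post-stimulus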
Kir21 inh: inhibitors of mouse Kir2.1 inward-rectifier potassium channel | Inward rectifier potassium channel 2 (Mus musculus), P35561 | B-score at 10 µM | AID 1672, 2009 | hit rate 0.85% among 310,000 | HEK293-Kir2.1, FluxOR thallium flux fluorescence; active compounds read low;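 active means fluorescence ratio B-score at or below minus 3 SD of library scores, with starting-brightness B-score within 2 SD, cut at about -4.2 in these data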;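 further: channel flux triggered by added potassium and thallium sulfate stimulus; B-score of peak minus minimum fluorescence over baseline after thallium stimulus; more negative B-score means stronger Kir2.1 block with less thallium influx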
hERG rescue: hERG rescue from dofetilide block, primary screen, cell-based, CHO-hERG, FluxOR thallium flux, dofetilide IC70 | activation (rescue from dofetilide block), less the hit threshold, % at 10 µM | dofetilide IC70 present | Voltage-gated inwardly rectifying potassium channel KCNH2 (Homo sapiens), Q12809 | hit rate 0.51% among 310,000;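 active means activation above the mean of controls blocked by dofetilide plus 5 SD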;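 further: thallium influx through hERG after potassium depolarization seen as dye fluorescence rise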
KCNK9 inh conf: KCNK9 potassium channel inhibitors, confirmation, HEK293 cells, thallium flux, duplicate. hit rate 43% among 4,900. FluxOR thallium flux fluorescence. inhibition, % at 10 µM. shares compounds with KCNK9 inh;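 active means thallium signal inhibited by more than 5 SD of the compound-free buffer control wells, on both duplicate plates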;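 further: 0% = assay buffer control wells without compound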
Kir21 sel: mouse Kir2.1 channel inhibition, confirmation, selectivity assay for KCNK9 modulator project, cell-based, HEK293, thallium flux | inhibition, % at 10 µM | shares compounds with KCNK9 inh | Kir2.1 cells, FluxOR thallium flux fluorescence | hit rate 4% among 4,900;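 active means thallium signal drop more than 5 SD beyond the mean of the no-compound control wells, seen in both duplicate plates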;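 further: signal is fluorescence rise after thallium addition divided by baseline fluorescence; plate controls were assay buffer only for no effect and full block by chlorpromazine control for full effect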
HEK293 Tl ctr: thallium flux in non-induced HEK293 cells, confirmation, counter-screen for KCNK9 inhibitor project, cell-based, second counter screen, non-induced KCNK9-HEK293; shares compounds with KCNK9 inh; inhibition, % at 10 µM; hit rate 40% among 4,900; FluxOR thallium flux;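 active means thallium signal drop beyond 5 SD of the untreated control mean, on both duplicate plates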;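 further: plate controls were buffer only IC0 wells for no effect and SID17386958 at its maximal inhibitory level for full effect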
KCNK3 inh conf: retest of human KCNK3 channel inhibitors, confirmation, CHO cells, FluxOR thallium flux, triplicate; FluxOR fluorescence; 0% buffer, 100% carvedilol maximal block; ratio percent of control, % at 10 µM; hit rate 99% among 2,400; shares compounds with KCNK3 inh;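 active means ratio percent of control, averaged over triplicates, above buffer control mean plus 5 SD, cut at about 64% in these data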;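 further: ratio is the fluorescence rise from min to max over baseline after thallium stimulus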
KCNK3 noninduced: thallium flux inhibition in non-induced cells, primary screen, counter-screen for KCNK3 inhibitor project, cell-based, non-induced KCNK3 line, FluxOR thallium, triplicate. non-induced KCNK3 parental cells; active compounds read low. AID 651747, 2012. hit rate 40% among 2,400. shares compounds with KCNK3 inh. thallium flux ratio (lower = more inhibition) at 10 µM;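 active means thallium flux ratio, averaged over three wells, more than 5 SD below the buffer control mean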;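 further: host cells are CHO cells without KCNK3 induction; ratio is peak minus trough fluorescence over baseline then normalized to buffer controls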
The depositor's hits bear a star; i = inactive; / = not tested or not shown.

SMILES	KCNQ1 inh	KCNK3 inh	KCNK9 inh	KCNQ1 pot	Kir21 inh	hERG rescue	KCNK9 inh conf	Kir21 sel	HEK293 Tl ctr	KCNK3 inh conf	KCNK3 noninduced
COc1ccc2c(C)c(C(=O)N3CCN(Cc4ccccc4)CC3)oc2c1	i	i	i	i	-3.56	-7.8	i	i	i	/	/
Cc1ccc(S(=O)(=O)n2nc(OC(=O)c3ccccc3C)cc2N)cc1	i	-14.7*	-17.9*	i	0.03	-2.0	69.5%*	i	74.5%*	116.7*	i
Fc1ccc(C2CC(c3cccs3)=NN2c2ccccc2)cc1 (stereo not given)	i	-8.89*	-9.83*	i	0.35	-15.8	58.5%*	i	38.5%*	104.0*	0.147*
CCOC(=O)c1ccc(Cn2c(-c3ccccc3)nnc2-c2ccccc2)o1	i	-9.33*	-13*	i	0.22	-6.2	56.0%*	i	40.5%*	114.7*	0.152*
CCN(CC)C(=O)Oc1cc2c(-c3cc4cccc(OC)c4o3)cc(=O)oc2cc1C	i	-13.9*	-20.7*	i	1.13	-16.5	77.0%*	i	i	101.3*	i
CCOc1ccccc1N1CCN(Cc2ccco2)CC1	i	i	i	i	0.01	-4.1	/	/	/	/	/
CC(C)CC(c1nnnn1Cc1cccs1)N1CCN(c2nc3ccccc3s2)CC1 (stereo not given)	i	-10.3*	-11.7*	i	-1.14	-12.0	38.0%*	i	i	128.7*	0.121*
C(=C\c1ccccc1)/CN1CCN(Cc2nc(Cc3ccccc3)no2)CC1	i	i	i	i	-0.13	-10.3	i	i	i	/	/
O=C(CSc1ccc(S(=O)(=O)N2CCCCC2)cn1)Nc1ccccc1Br	/	i	/	/	/	/	/	/	/	/	/
O=C(COC(=O)C1CC2C=CC1C2)Nc1c(Br)cc([N+](=O)[O-])cc1Br (stereo not given)	/	i	/	/	/	/	/	/	/	/	/
Cc1ccc(C(=O)C=CNNC(=O)c2ccccc2)cc1	i	i	i	i	-0.66	-13.4	/	/	/	/	/
COC(=O)c1ccc(CSc2nc(-c3ccco3)cc(C(F)(F)F)n2)o1	i	i	-10.6*	i	0.76	-9.4	38.5%*	i	45.0%*	115.3*	0.148*
O=C(O)c1ccccc1C(=O)Nc1ccc(Oc2ccc3ccccc3c2)cc1	i	i	i	i	-0.57	-2.2	i	i	i	/	/
COc1ccc(S(=O)(=O)N2CCCCC2)cc1NC(=O)c1ccco1	i	i	i	i	-0.91	-6.9	/	/	/	/	/
CCOC(=O)N1CCC(N2CCCC(CO)(Cc3cccc(Cl)c3)C2)CC1 (stereo not given)	i	i	i	i	-1.17	-7.2	/	/	/	/	/
COC(=O)c1nn(-c2ccccc2)c(-c2ccccc2)c1C(=O)c1ccccc1	i	-8.86*	-9.41*	i	0.41	-11.2	48.0%*	i	i	106.3*	i
CCn1cc(Br)c(C(=O)Nc2ccc(C(=O)OC(C)C)cc2)n1	i	-9.7*	-10.7*	i	0.43	-4.7	41.0%*	i	25.5%*	99.3*	i
CC1=CC(c2ccc(Cl)cc2)n2nc(NC(=O)CCC(=O)O)nc2N1 (stereo not given)	i	i	i	i	0.43	-13.2	/	/	/	/	/
CCN(Cc1ccccc1)C(c1cccc(C#N)c1)c1nnnn1C(C)(C)C (stereo not given)	i	-9.25*	-14.1*	i	-0.09	-1.5	64.5%*	i	43.0%*	101.7*	i
CC(C)(C)CC(=O)Nc1ccccc1N1CCN(c2ccc(F)cc2)CC1	i	-8.97*	-11.8*	i	0.03	-6.2	73.0%*	i	37.0%*	120.3*	0.137*
O=C(O)COn1c(-c2ccc(Cl)cc2)nc2ccc(Cl)cc21	i	i	i	i	-0.12	-11.3	/	/	/	/	/
CCn1nc(C(=O)OC(C(=O)c2c[nH]c3ccccc23)c2ccccc2)c2ccccc2c1=O (stereo not given)	8*	-9.04*	-11.1*	i	-0.02	-20.1	32.0%*	i	i	88.7*	i
O=C(Nc1ccccc1C(=O)O)C1=NN=CC1	i	i	i	i	-0.79	2.1	/	/	/	/	/
Cc1nc2ccccc2nc1N1CCCCC1	/	i	/	/	/	/	/	/	/	/	/
COCCn1c(=NC(=O)CSC(C)=O)sc2cc(OC)ccc21	i	-8.95*	-15.5*	i	0.05	-10.4	60.0%*	i	25.5%*	92.7*	i
COc1ccccc1OCCOCCOc1c(C)cc(C)cc1Br	i	i	i	i	1.61	-5.9	i	i	i	/	/
CCC1=NN2C(=N)/C(=C/c3ccc(OS(=O)(=O)c4ccccc4)cc3)C(=O)N=C2S1	i	i	i	i	-0.99	-4.6	i	i	i	/	/
CC(c1nnnn1C1CCCCC1)N(Cc1ccccc1)Cc1cccnc1 (stereo not given)	i	i	i	i	-0.67	-6.9	/	/	/	/	/
Cc1cc(C)c(S(=O)(=O)N2CCCCC2)c(C)c1N(C)S(=O)(=O)c1ccccc1	i	-8.76*	i	i	1.02	-4.6	i	i	i	97.0*	0.157*

Screens: PubChem BioAssay, Johns Hopkins Ion Channel Center
